# hiPSC survival: enhancers of human iPSC single-cell survival. hiPSC single-cell survival, ATPlite luminescence; 100% = ROCK inhibitor wells, 0% = DMSO. survival enhancement, % at 20 µM. 360,000 tested, 0.044% active. AID 602274; in the data active = survival enhancement above about 18%;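 also: cells exposed to compounds for 16 hours before the ATP read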
# FAS TE block: FAS thioesterase (human) inhibition; inhibition, % at 15 µM; AID 602261; recombinant FAS-TE, OMFH fluorogenic substrate, fluorescence endpoint; P49327; 360,000 tested, 0.67% active;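 active = compounds whose normalised, plate-corrected inhibition of enzyme fluorescence in the single-dose primary screen is 50% or more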;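 also: 0% = DMSO with enzyme and 100% = substrate without enzyme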
# MT1-MMP act inh: blocks activation of human MT1-MMP; P50281; HT1080 RFP-PRO-GFP cells, GFP/RFP ratio fluorescence, overnight; percent of plate control window, DMSO zero; GFP/RFP ratio change, % at 20 µM; 360,000 tested, 0.061% active; AID 651647;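 active = GFP/RFP ratio change of at least 30% with cell ATP level not reduced by more than half and red fluorescence within 50% of control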
#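 Assay system: HT1080 RFP-PRO-GFP cells. Benchmarks: DMSO vehicle wells and RFP-L50D-GFP reporter cell wells. Times: overnight cell settling, then overnight compound exposure, 37 °C, 5% CO2. Compound: 20 µM single dose, 1% DMSO. Read-out basis: GFP/RFP fluorescence ratio.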
# SKN-1 block: inhibitors of C. elegans SKN-1. C. elegans VP596 Pgst-4::GFP/RFP ratio, acrylamide-induced, 24 h. inhibition, % at 21.8 µM. 360,000 tested, 0.49% active. AID 624304;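 active = interference check ratio from 0.5 to 1.5 plus GFP to RFP signal ratio inhibition reaching or exceeding a fixed threshold, cut at about 30% in these data, passing the limit was not always enough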
# DAGLB inh: blocks human DAGLB lipase activity. Q8NCG7. HEK293T DAGLB membrane lysate, EnzChek fluorogenic substrate. inhibition, % at 5.17 µM. 340,000 tested, 0.059% active; in the data active = inhibition above about 34%;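 also: 0% = enzyme with vehicle and 100% = wells lacking enzyme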
# Target sequence (Q8NCG7 whole entry, looked up): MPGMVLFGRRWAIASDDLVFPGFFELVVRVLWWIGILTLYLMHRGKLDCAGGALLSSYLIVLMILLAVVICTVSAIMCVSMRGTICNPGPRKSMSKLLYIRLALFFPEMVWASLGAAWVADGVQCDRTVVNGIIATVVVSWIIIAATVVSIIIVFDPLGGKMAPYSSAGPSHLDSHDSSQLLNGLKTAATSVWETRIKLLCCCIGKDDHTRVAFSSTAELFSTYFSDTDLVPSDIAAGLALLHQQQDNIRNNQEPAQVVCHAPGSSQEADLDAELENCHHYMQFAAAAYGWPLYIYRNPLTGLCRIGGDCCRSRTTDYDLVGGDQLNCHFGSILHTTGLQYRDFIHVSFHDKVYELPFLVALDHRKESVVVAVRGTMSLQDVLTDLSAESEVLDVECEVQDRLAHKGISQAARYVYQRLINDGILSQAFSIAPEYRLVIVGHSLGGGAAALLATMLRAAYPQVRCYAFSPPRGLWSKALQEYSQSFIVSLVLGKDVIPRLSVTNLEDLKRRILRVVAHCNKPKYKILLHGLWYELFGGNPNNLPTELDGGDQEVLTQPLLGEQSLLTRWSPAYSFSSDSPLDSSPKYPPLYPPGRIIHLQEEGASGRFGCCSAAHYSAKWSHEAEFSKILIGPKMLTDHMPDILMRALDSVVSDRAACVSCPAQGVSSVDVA
# FAS-TE conf: confirmation of human fatty acid synthase thioesterase inhibitors. shares compounds with FAS TE block. 2,300 tested, 45% active. recombinant FAS-TE, OMFH fluorogenic substrate, fluorescence. AID 624325. inhibition, % at 15 µM;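 active = compounds inhibiting the enzyme by at least 50% at 15 µM in any one of the replicates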;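 also: 0% = enzyme with DMSO only and 100% = wells lacking enzyme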
# Numbers without * were called inactive; / = no result shown. The list is not random: actives were taken first. Their share in the collection is about 1.3%.
SMILES,hiPSC survival,FAS TE block,MT1-MMP act inh,SKN-1 block,DAGLB inh,FAS-TE conf
O=S1(=O)C[C@H](N2CC[C@@H](O)C2)[C@@H](COCc2ccccc2)N1,1,-10,0,10,/,/
O=C(NNc1nc(-c2ccccc2)c2cc(Br)ccc2n1)c1ccc(S(=O)(=O)N2CCCCC2)cc1,1,74*,-2,4,-4,21
Cc1ccc(NC(=S)N=Nc2c(O)n(C)c3ccc(S(=O)(=O)N4CCOCC4)cc23)cc1C,1,73*,20,4,1,9
C[C@H](CO)N1C[C@H](C)[C@@H](CN(C)S(=O)(=O)c2ccc(F)cc2)Oc2c(NC(=O)Nc3ccc(C(F)(F)F)cc3)cccc2C1=O,2,50*,2,12,-1,47
CCCCOc1ccc(C(=O)NCC(=O)OCCCOC(=O)CNC(=O)c2ccc(OCCCC)cc2)cc1,-4,-5,-2,8,-3,/
CN1C(C(=O)NCc2cccc(Br)c2)CC2Cn3c(nc4cc(Cl)c(Cl)cc43)C21 (centres undefined),2,57*,4,3,1,44*
CN(C)N=C1c2cc(S(=O)(=O)N3CCOCC3)ccc2-c2ccc(S(=O)(=O)N3CCOCC3)cc21,3,50*,10,2,1,25
COC(=O)[C@]1(Cc2ccccc2)N[C@H](c2ccc(-c3ccccc3)cc2)[C@@H]2C(=O)N(C)C(=O)[C@@H]21,-2,56*,-5,8,-3,10
O=C(COC(=O)c1ccc(Cl)c([N+](=O)[O-])c1)NC1CCCC1,0,74*,-1,0,-2,65*
CN(CC(=O)Nc1ccc(F)cc1)C(=O)COC(=O)c1cc([N+](=O)[O-])ccc1N1CCOCC1,0,62*,4,9,2,58*
O=C(Nc1ccc(Cl)cc1)NC1CCCCC1,-1,-2,3,8,-5,/
CC(=O)c1c(C)oc2ccc(N(C(=O)C3CCCCC3)S(=O)(=O)c3cc([N+](=O)[O-])ccc3C)cc12,3,80*,-7,4,-2,10
COc1ccc(NC(=O)COC(=O)c2cc([N+](=O)[O-])ccc2N2CCOCC2)cc1,0,80*,3,19,0,60*
COc1ccc(-c2cc3nc(-c4ccccc4)cc(N4CCC5(CC4)OCCO5)n3n2)cc1,-2,52*,4,1,-5,10
O=C(C1=NN(c2ccccc2)C2C(=O)N(c3ccccc3)C(=O)C12)c1ccccc1 (centres undefined),0,24,-81,11,-2,/
COc1ccc2nc3n(c(=O)c2c1)-c1cc2ccccc2cc1C(=O)NC3Cc1ccccc1 (centres undefined),0,78*,-5,3,3,33
CSc1ccc(NC(=O)C2(C)CCN2C(=O)c2sccc2C)cc1 (centres undefined),0,16,0,-6,/,/
COCCCn1c(=NC(C)=O)c(C#N)cc2c(=O)n3cccc(C)c3nc21,1,18,-1,-2,/,/
CN(C(=O)c1cccc(NC(=O)Cc2ccc(NC(=O)C3CCCN(S(=O)(=O)c4cccc([N+](=O)[O-])c4)C3)cc2)c1)C1CCCCC1 (centres undefined),-2,73*,4,14,3,16
COc1ccccc1NS(=O)(=O)c1cc(NC(=O)c2ccccc2C)ccc1N1CCOCC1,-2,53*,2,2,5,15
C=CCn1c(O)c(N=NC(=S)Nc2ccccc2C)c2cc(S(=O)(=O)N3CCOCC3)ccc21,0,64*,9,6,6,19
Cc1ccccc1N(CC(=O)NCc1ccc2c(c1)OCO2)C(=O)CCC(=O)Nc1ccccn1,2,-4,-2,-26,3,/
O=C(CC1C[C@H](C(=O)N2CCOCC2)[C@@]2(CCC3CCCC3)c3[nH]c4ccccc4c3CCN2C1=O)NCc1cccc(C(F)(F)F)c1 (some centres undefined),-3,61*,-21,6,-1,34*
CCNC(=O)C1CCCN(C(=O)c2ccc(OC)c(OC)c2)CC1 (centres undefined),-2,-4,2,-8,/,/
COCCn1cc(C(=O)NCCN(C)C)c2c3ccccc3n(C)c2c1=O,-1,-3,1,14,-1,/
SMILES,hiPSC survival,FAS TE block,MT1-MMP act inh,SKN-1 block,DAGLB inh,FAS-TE conf
Nc1ccc(C2=Nc3cccc4cccc(c34)N2)cc1,-3,0,-5,5,5,/
CC(=O)O[C@H]1C(=O)[C@@]2(C)C([C@H](OC(=O)c3ccccc3)[C@]3(O)C[C@H](OC(=O)[C@H](O)[C@@H](NC(=O)c4ccccc4)c4ccccc4)C(C)=C1C3(C)C)[C@]1(OC(C)=O)CO[C@@H]1C[C@H]2O (some centres undefined),0,52*,-9,4,2,19
CN(CC(=O)Nc1cccc(C(F)(F)F)c1)C1=NS(=O)(=O)c2ccccc21,3,-9,4,-7,-1,/
O=C(/C=C/[C@H]1O[C@@H](n2ccc(=O)[nH]c2=O)[C@H](O)[C@@H]1O)NCCN1CCCC1,-2,-9,2,10,/,/
Cc1ccc2c(c1)c1ccc3c(c1n2C)C(=O)C=CC3=O,14,54*,-8,-10,9,10
O=[N+]([O-])c1ccc(N=Nc2ccc(O)cc2O)cc1,-2,-3,1,-4,2,/
Cc1cc(Br)ccc1NC(=O)C(C)c1ccc([N+](=O)[O-])cc1 (centres undefined),0,56*,4,8,-2,51*
O=C(O)C1(c2ccccc2)CCN(S(=O)(=O)c2cccc(Cl)c2)CC1,1,-3,-3,6,0,/
C/C(=N\NC(=O)c1nnn(-c2nonc2N)c1CSc1ccc(C)cc1)c1cccs1,-2,-3,4,4,-7,/
CCOC(=O)N=Nc1c(O)n(CC(=O)OC)c2ccccc12,4,-12,0,16,1,/
O=C(/C=C/c1cccs1)N1CCC2(CC1)Oc1ccc(Cl)cc1C(=O)C21CC(c2ccccc2)=NO1 (centres undefined),-3,73*,-4,15,-2,10
O=C(COC(=O)c1cc([N+](=O)[O-])ccc1N1CCOCC1)NCc1ccc(F)cc1,0,88*,-3,-4,2,81*
COc1ccc(C(=O)N2CCN(CCc3ccccc3)CC2)cc1[N+](=O)[O-],1,87*,5,17,1,90*

# Assay outcomes (PubChem BioAssay)
